# According to ChEMBL document CHEMBL4765357, “Development of small-molecule inhibitors of fatty acyl-AMP and fatty acyl-CoA ligases in Mycobacterium tuberculosis” (Eur J Med Chem, 2020):
# Legend:
# Vero = test: Cytotoxicity against African green monkey Vero cells assessed as reduction in cell viability after 72 hrs by MTT assay; assay type: cell-based; details: Chlorocebus sabaeus
# Outline: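 Vero cells were seeded at (2.5–5.0) × 10⁴ per well in MEM with 5% FBS and penicillin/streptomycin. Compounds were added from 20 mM DMSO stocks to a final 100 μM. Controls were 0.5% and 50% DMSO, all in triplicate. After 72 h at 37 °C in 5% CO₂, cells got 1 mg/mL MTT for 3 h. Formazan was dissolved in isopropanol and read at 570/650 nm, with viability expressed relative to DMSO control.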
# [1] = tested on: Mycobacterium tuberculosis; test: Antimycobacterial activity against Mycobacterium tuberculosis H37Rv ATCC 27294 assessed as inhibition of bacterial growth under GAST medium condition after 7 to 14 days by broth microdilution method; assay type: functional; details: time 7-14 day
# Outline: (§1)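 Mtb H37Rv ATCC 27294 by broth microdilution in GAST or 7H9 base with 5 g/L BSA fraction V, 0.8 g/L NaCl and 0.05% tyloxapol. Carbon source was 20 mM glycerol/10 mM glucose or 0.05 mM sodium palmitate. Compounds came from DMSO stocks with DMSO-only controls. Inoculum was 10⁴-10⁵ cells; growth was read at 7 and 14 days. MIC is the concentration giving >99% growth inhibition; runs were in triplicate.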
# [2] = molecular target: T1, Long-chain-fatty-acid--AMP ligase FadD28 (Mycobacterium tuberculosis, UniProt P9WQ59); test: Inhibition of Mycobacterium tuberculosis H37Rv FAAL28 Spectra expressed in Escherichia coli BL21(DE3) cells assessed as cleavage of MEsG by spectroscopic analysis; details: read-out: Ki(app)
# T1 sequence (P9WQ59 whole entry): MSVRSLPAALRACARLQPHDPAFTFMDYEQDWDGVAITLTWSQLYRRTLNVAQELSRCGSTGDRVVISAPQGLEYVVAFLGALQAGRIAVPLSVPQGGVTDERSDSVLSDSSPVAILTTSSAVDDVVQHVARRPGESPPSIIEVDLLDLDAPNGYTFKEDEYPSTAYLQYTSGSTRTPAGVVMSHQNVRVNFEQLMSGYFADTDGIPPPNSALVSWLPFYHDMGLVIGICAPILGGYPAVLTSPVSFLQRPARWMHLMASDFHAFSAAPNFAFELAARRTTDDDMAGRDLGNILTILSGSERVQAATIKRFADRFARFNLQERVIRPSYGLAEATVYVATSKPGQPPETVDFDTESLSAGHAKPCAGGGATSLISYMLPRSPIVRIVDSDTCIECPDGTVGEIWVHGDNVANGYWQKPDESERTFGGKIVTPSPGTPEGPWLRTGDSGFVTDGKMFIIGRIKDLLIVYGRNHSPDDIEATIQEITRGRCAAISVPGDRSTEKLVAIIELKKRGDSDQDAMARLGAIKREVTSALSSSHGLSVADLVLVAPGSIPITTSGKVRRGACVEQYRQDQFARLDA
# Outline: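 Coupled continuous assay with pyrophosphatase (0.04 U) and nucleoside phosphorylase (0.1 U), using 0.45 μM FAAL28 and 33 μM tetradecanoic acid. Buffer was 50 mM Tris·HCl pH 8.0 with 2.5 mM ATP, 5 mM MgCl₂, 0.5 mM DTT, 150 mM hydroxylamine and 0.2 mM MesG. Apparent Ki came from a Morrison equation fit.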
# [3] = tested on: Mycobacterium tuberculosis; test: Antimycobacterial activity against Mycobacterium tuberculosis H37Rv ATCC 27294 assessed as inhibition of bacterial growth under 7H9 medium condition after 7 to 14 days in presence of palmitate by broth microdilution method; assay type: functional; details: time 7-14 day; outline: as §1
# [4] = molecular target: T1, Long-chain-fatty-acid--AMP ligase FadD28; test: Inhibition of Mycobacterium tuberculosis H37Rv His-tagged FAAL28 expressed in Escherichia coli; details: read-out: Ki(app)
# [5] = tested on: Mycobacterium tuberculosis; test: Antimycobacterial activity against Mycobacterium tuberculosis H37Rv ATCC 27294 assessed as inhibition of bacterial growth under 7H9 medium condition after 7 to 14 days by broth microdilution method; assay type: functional; details: time 7-14 day; outline: as §1
# [6] = tested on: Mycobacterium tuberculosis; test: Antimycobacterial activity against Mycobacterium tuberculosis H37Rv after 16 hrs; assay type: functional
# [7] = molecular target: T2, Medium/long-chain-fatty-acid--CoA/3-oxocholest-4-en-26-oate--CoA ligase (Mycobacterium tuberculosis, UniProt P9WQ51); test: Inhibition of Mycobacterium tuberculosis H37Rv FACL19 Spectra expressed in Escherichia coli BL21(DE3) cells assessed as cleavage of MEsG by spectroscopic analysis; details: read-out: Ki(app)
# T2 sequence (P9WQ51 whole entry): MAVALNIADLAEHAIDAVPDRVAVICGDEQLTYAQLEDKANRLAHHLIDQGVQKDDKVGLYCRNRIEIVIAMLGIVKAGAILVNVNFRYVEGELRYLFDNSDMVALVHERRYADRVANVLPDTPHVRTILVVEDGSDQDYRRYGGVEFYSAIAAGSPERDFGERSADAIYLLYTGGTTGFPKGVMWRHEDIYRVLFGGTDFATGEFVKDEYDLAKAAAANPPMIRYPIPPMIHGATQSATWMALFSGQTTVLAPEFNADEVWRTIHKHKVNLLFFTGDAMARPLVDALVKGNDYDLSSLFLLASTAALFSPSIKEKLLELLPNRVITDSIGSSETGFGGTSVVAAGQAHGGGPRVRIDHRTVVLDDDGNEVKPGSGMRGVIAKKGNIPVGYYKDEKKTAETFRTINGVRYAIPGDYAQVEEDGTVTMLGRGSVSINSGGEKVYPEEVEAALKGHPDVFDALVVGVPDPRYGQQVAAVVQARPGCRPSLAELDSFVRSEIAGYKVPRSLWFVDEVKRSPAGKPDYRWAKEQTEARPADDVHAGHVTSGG
# Outline: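 FACL19 (0.167 μM) with 250 μM dodecanoic acid in a coupled MesG assay with pyrophosphatase and nucleoside phosphorylase. Buffer was 50 mM Tris·HCl pH 8.0 with 2.5 mM ATP, 5 mM MgCl₂, 0.5 mM DTT and 150 mM hydroxylamine. Apparent Ki came from a Morrison tight-binding fit.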
# [8] = molecular target: T2, Medium/long-chain-fatty-acid--CoA/3-oxocholest-4-en-26-oate--CoA ligase; test: Inhibition of Mycobacterium tuberculosis H37Rv His-tagged FACL19 expressed in Escherichia coli; details: read-out: Ki(app)
# [9] = Inhibition of Mycobacterium tuberculosis PKS13
# [10] = tested on: Mycolicibacterium smegmatis; test: Antimycobacterial activity against Mycobacterium smegmatis; assay type: functional
Structure (SMILES),IC50 (Vero),MIC [1],Ki [2],MIC [3],Ki [4],MIC [5],MIC [6],Ki [7],Ki [8],IC50 [9],MIC [10]
CCCCCCCCCCCC(=O)NS(=O)(=O)OC[C@H]1O[C@@H](n2cnc3c(N)ncnc32)[C@H](O)[C@@H]1O,28.7 µM,0.19 µM,6.4 µM,50 µM,1.5 µM,50 µM,100 µM,67.4 µM,4.9 µM,–,–
Cc1cc2oc(=O)cc(-c3cccc(N)c3)c2c(C)c1-c1ccc(CN2CCOCC2)cc1,–,–,–,–,–,–,–,–,–,0.5 µM,–
CCCCOCCOCCOCC(=O)NS(=O)(=O)OC[C@H]1O[C@@H](n2cnc3c(N)ncnc32)[C@H](O)[C@@H]1O,16 µM,6.25 µM,> 100 µM,> 100 µM,–,> 100 µM,–,> 100 µM,–,–,–
CCCCCCCCCCCCOP(=O)(O)OC[C@H]1O[C@@H](n2cnc3c(N)ncnc32)[C@H](O)[C@@H]1O,–,–,–,–,–,–,–,–,–,–,20 µM
C=CCCCCCCCCC(=O)NS(=O)(=O)OC[C@H]1O[C@@H](n2cnc3c(N)ncnc32)[C@H](O)[C@@H]1O,11.6 µM,0.39 µM,> 100 µM,25 µM,–,25 µM,–,> 100 µM,–,–,–
Nc1ncnc2c1ncn2[C@@H]1O[C@H](COS(=O)(=O)NC(=O)CCCCCCCCCCOc2ccccc2)[C@@H](O)[C@H]1O,2 µM,3.13 µM,0.71 µM,50 µM,–,50 µM,–,> 100 µM,–,–,–
Nc1ncnc2c1ncn2[C@@H]1O[C@H](COS(=O)(=O)NC(=O)CCCCCCCCCCO)[C@@H](O)[C@H]1O,42.7 µM,6.25 µM,92.7 µM,100 µM,–,100 µM,–,> 100 µM,–,–,–
CCCCCCCCC/C=C/C(=O)NS(=O)(=O)OC[C@H]1O[C@@H](n2cnc3c(N)ncnc32)[C@H](O)[C@@H]1O,10.4 µM,100 µM,> 100 µM,> 100 µM,–,> 100 µM,–,> 100 µM,–,–,–
NCCCCCCCCCCCC(=O)NS(=O)(=O)OC[C@H]1O[C@@H](n2cnc3c(N)ncnc32)[C@H](O)[C@@H]1O,27.1 µM,3.13 µM,> 100 µM,12.5 µM,–,50 µM,–,93.3 µM,–,–,–
CCCCCC/C=C/CCCC(=O)NS(=O)(=O)OC[C@H]1O[C@@H](n2cnc3c(N)ncnc32)[C@H](O)[C@@H]1O,16.8 µM,100 µM,> 100 µM,> 100 µM,–,> 100 µM,–,> 100 µM,–,–,–
CCCCCCCCCOCC(=O)NS(=O)(=O)OC[C@H]1O[C@@H](n2cnc3c(N)ncnc32)[C@H](O)[C@@H]1O,8.7 µM,0.098 µM,> 100 µM,25 µM,–,25 µM,–,> 100 µM,–,–,–
CCCCCCCCC[C@@H]1C[C@@H]1C(=O)NS(=O)(=O)OC[C@H]1O[C@@H](n2cnc3c(N)ncnc32)[C@H](O)[C@@H]1O,6.1 µM,50 µM,69.8 µM,> 100 µM,–,> 100 µM,–,> 100 µM,–,–,–
[N-]=[N+]=NCCCCCCCCCCCC(=O)NS(=O)(=O)OC[C@H]1O[C@@H](n2cnc3c(N)ncnc32)[C@H](O)[C@@H]1O,5.6 µM,0.19 µM,28.5 µM,25 µM,–,12.5 µM,–,> 100 µM,–,–,–
